Results from ChEMBL document CHEMBL4043283, “Discovery and Preclinical Development of IIIM-290, an Orally Active Potent Cyclin-Dependent Kinase Inhibitor” (J Med Chem, 2018).
Values after ≈ are worked out from the molar mass of the structure shown. Active and inactive are the calls of the source. The calls are words filed in the database; no cut-off is given here.

How the values were obtained:
[1] = Half life in human liver microsomes at 100 uM after 30 mins by LC-MS/MS analysis; type: ADME, microsome
T47D = assay: Growth inhibition of human T47D cells after 48 hrs by MTT assay; type: functional
Method in brief: (§1)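 Cancer cell lines sourced from the National Cancer Institute (USA). Cells kept in appropriate growth medium at 37 °C, 95% humidity, 5% CO2. Antiproliferation read by tetrazolium (MTT) assay. GI50 values were determined only for compounds selected after an initial single-concentration screen.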

Cytochrome P450 2C9 = Cytochrome P450 2C9 (Homo sapiens, UniProt P11712); assay: Time-dependent inhibition of human CYP2C9 at 2 uM using fluorogenic substrate by fluorometric method; type: ADME
[2] = Protein binding in mouse plasma at 3 uM after 5 hrs by equilibrium dialysis method; type: ADME, cell-free; details: read-out: PPB (converted)
[3] = AUC in BALB/c mouse at 30 mg/kg, po by LC-MS/MS analysis; type: ADME, organism-based; details: in vivo
HL-60 = assay: Growth inhibition of human HL60 cells after 48 hrs by MTT assay; type: functional; details: HL-60, 48 h; method in brief: as §1
MIA PaCa-2 [4] = assay: Growth inhibition of human MIAPaCa2 cells at 10 uM after 48 hrs by MTT assay relative to control; type: functional; details: MIA PaCa-2, 48 h, read-out: GI
Method in brief: (§2)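 Single-concentration primary screen at 10 μM by MTT assay. Cells were NCI-sourced cancer lines grown in appropriate medium at 37 °C, 95% humidity, 5% CO2. Growth inhibition is expressed relative to control.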

OVCAR-3 = assay: Growth inhibition of human OVCAR3 cells after 48 hrs by MTT assay; type: functional; details: OVCAR-3, 48 h; method in brief: as §1
[5] = Chemical stability of compound in phosphate buffered saline at pH 7.4 assessed as parent compound remaining at 120 ug/ml after 24 hrs by HPLC method; type: physicochemical; details: read-out: Stability
[6] = Thermodynamic equilibrium solubility of compound in SGF at pH 1.2 after 5 hrs by shake flask method; type: physicochemical; details: read-out: Therm_solubility
[7] = Tmax in Sprague-Dawley rat at 10 mg/kg, po by LC-MS/MS analysis; type: ADME, organism-based; details: in vivo
CDK6/cyclin D3 = CDK6/cyclin D3 (Homo sapiens, UniProt Q00534); assay: Inhibition of CDK6/cyclin D3 (unknown origin) after 30 mins in presence of [33P]-gamma-ATP by filter binding assay; type: protein-complex assay
[8] = Cmax in Sprague-Dawley rat at 3 mg/kg, po by LC-MS/MS analysis; type: ADME, organism-based; set-up: dose 3 mg/kg, route oral; details: in vivo
serum albumin = serum albumin (Homo sapiens, UniProt P02768); assay: Binding affinity to human serum albumin; type: ADME; details: read-out: PB (converted)
[9] = Ratio of Cmax in Sprague-Dawley rat at 30 mg/kg, po to GI50 for human MIAPaCa2 cells
[10] = AUC in BALB/c mouse at 3 mg/kg, po by LC-MS/MS analysis; type: ADME, organism-based; details: in vivo
[11] = Volume of distribution at steady state in BALB/c mouse at 1 mg/kg, iv by LC-MS/MS analysis; type: ADME, organism-based; details: in vivo, read-out: Vdss
[12] = Chemical stability of compound in SIF at pH 6.8 assessed as parent compound remaining after 8 hrs by HPLC method; type: physicochemical; details: read-out: Stability
[13] = Half life in monkey liver microsomes at 100 uM after 30 mins by LC-MS/MS analysis; type: ADME, Macaca mulatta, microsome; details: rhesus monkey
Method in brief: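 Parent loss followed over time to give half-life, with NADPH as cofactor for microsomal phase I metabolism.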

[14] = Tmax in Sprague-Dawley rat at 30 mg/kg, po by LC-MS/MS analysis; type: ADME, organism-based; details: in vivo
[15] = AUC in BALB/c mouse at 10 mg/kg, po by LC-MS/MS analysis; type: ADME, organism-based; details: in vivo
MCF7 = assay: Growth inhibition of human MCF7 cells at 10 uM after 48 hrs by MTT assay relative to control; type: functional; details: MCF7, 48 h, read-out: GI; method in brief: as §2
Cytochrome P450 3A4 = Cytochrome P450 3A4 (Homo sapiens, UniProt P08684); assay: Inhibition of human CYP3A4 using fluorogenic substrate preincubated with co-factor for 10 mins followed by enzyme-substrate addition by fluorometric method; type: ADME
Method in brief: (§3)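 Cofactor plus test item or vehicle, in triplicate, preincubated 10 min at 37 °C; prewarmed enzyme–substrate mix added and incubated at 37 °C with shaking. Quench: acetonitrile (CYP2C19, CYP3A4) or 0.25 M Tris in 60% methanol (CYP2C9, CYP2D6). Metabolite fluorescence read; % inhibition computed against enzyme controls and enzyme-free blanks.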

[16] = molecular target: Citron Rho-interacting kinase (Homo sapiens) (UniProt O14578); assay: Inhibition of partial length wild type human CIT expressed in bacterial expression system at 0.5 uM by KINOMEscan method relative to control
Method in brief: (§4)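 Competition binding screen (KINOMEscan) at 0.5 μM; primary binding read out as % of control, lower values indicating stronger interaction.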

Cytochrome P450 1A2 = Cytochrome P450 1A2 (Homo sapiens, UniProt P05177); assay: Inhibition of human CYP1A2 using fluorogenic substrate preincubated with co-factor for 10 mins followed by enzyme-substrate addition by fluorometric method; type: ADME; method in brief: as §3
[17] = tested on: alpha-1 acid glycoprotein; assay: Binding affinity to alpha-1 acid glycoprotein (unknown origin); type: ADME; details: human, read-out: PB (converted)
MIA PaCa-2 [18] = assay: Antitumor activity against human MIAPaCa2 cells xenografted in CD1 nude mouse assessed as tumor growth inhibition at 25 mg/kg, po qd administered on day 10 to 25 post tumor inoculation; type: functional, organism-based
[19] = Half life in dog hepatocytes at 3 uM after 180 mins by LC-MS/MS analysis; type: ADME, cell-based, Canis lupus familiaris, Hepatocyte
CDK1/Cyclin E = CDK1/Cyclin E (Homo sapiens, UniProt P06493); assay: Inhibition of CDK1/cyclin E (unknown origin) after 30 mins in presence of [33P]-gamma-ATP by filter binding assay; type: protein-complex assay
[20] = Cmax in Sprague-Dawley rat at 30 mg/kg, po by LC-MS/MS analysis; type: ADME, organism-based; set-up: dose 30 mg/kg, route oral; details: in vivo
[21] = Intrinsic clearance in rat liver microsomes assessed per mg of protein at 100 uM after 30 mins by LC-MS/MS analysis; type: ADME, microsome; details: read-out: CLH
[22] = Intrinsic clearance in dog liver microsomes assessed per mg of protein at 100 uM after 30 mins by LC-MS/MS analysis; type: ADME, Canis lupus familiaris, microsome; details: read-out: CLH
Method in brief: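 Intrinsic clearance obtained from substrate disappearance over time, reported per mg protein (microsomes, S9) or per 10^6 cells (hepatocytes).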

[23] = molecular target: Cyclin-dependent kinase 4/cyclin D1 (Homo sapiens) (UniProt P11802+P24385); assay: Inhibition of full length wild type human CDK4/cyclin D1 expressed in mammalian expression system at 0.5 uM by KINOMEscan method relative to control; method in brief: as §4
Kidney = assay: Drug uptake in BALB/c mouse kidney at 30 mg/kg, po after 8 hrs; type: ADME, organism-based; details: in vivo
Liver [24] = assay: Intrinsic clearance in mouse liver S9 fraction assessed per mg of protein preincubated for 5 mins followed by NADPH addition measured after 30 mins by LC-MS/MS analysis; type: ADME, tissue-based; details: s9, 0.5 h
Caco-2 = assay: Growth inhibition of human Caco2 cells at 10 uM after 48 hrs by MTT assay relative to control; type: functional; details: Caco-2, 48 h, read-out: GI; method in brief: as §2
Liver [25] = assay: Intrinsic clearance in human liver S9 fraction assessed per mg of protein preincubated for 5 mins followed by NADPH addition measured after 30 mins by LC-MS/MS analysis; type: ADME, tissue-based; details: s9, 0.5 h

Chain of Cytochrome P450 1A2 (P05177 whole entry): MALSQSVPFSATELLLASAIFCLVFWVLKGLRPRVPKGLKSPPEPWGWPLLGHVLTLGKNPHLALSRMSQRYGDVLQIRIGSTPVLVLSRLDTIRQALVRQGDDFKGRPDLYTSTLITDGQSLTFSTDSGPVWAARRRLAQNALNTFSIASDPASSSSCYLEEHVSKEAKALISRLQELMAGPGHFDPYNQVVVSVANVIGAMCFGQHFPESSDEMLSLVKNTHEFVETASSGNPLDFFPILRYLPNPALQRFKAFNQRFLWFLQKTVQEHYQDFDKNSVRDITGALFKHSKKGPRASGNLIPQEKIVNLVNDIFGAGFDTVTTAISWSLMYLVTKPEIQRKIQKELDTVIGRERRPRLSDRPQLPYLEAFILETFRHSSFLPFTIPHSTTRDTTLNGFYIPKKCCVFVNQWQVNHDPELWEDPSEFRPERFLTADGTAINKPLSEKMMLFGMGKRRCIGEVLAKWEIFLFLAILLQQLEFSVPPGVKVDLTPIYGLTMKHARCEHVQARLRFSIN
Chain of serum albumin (P02768 whole entry): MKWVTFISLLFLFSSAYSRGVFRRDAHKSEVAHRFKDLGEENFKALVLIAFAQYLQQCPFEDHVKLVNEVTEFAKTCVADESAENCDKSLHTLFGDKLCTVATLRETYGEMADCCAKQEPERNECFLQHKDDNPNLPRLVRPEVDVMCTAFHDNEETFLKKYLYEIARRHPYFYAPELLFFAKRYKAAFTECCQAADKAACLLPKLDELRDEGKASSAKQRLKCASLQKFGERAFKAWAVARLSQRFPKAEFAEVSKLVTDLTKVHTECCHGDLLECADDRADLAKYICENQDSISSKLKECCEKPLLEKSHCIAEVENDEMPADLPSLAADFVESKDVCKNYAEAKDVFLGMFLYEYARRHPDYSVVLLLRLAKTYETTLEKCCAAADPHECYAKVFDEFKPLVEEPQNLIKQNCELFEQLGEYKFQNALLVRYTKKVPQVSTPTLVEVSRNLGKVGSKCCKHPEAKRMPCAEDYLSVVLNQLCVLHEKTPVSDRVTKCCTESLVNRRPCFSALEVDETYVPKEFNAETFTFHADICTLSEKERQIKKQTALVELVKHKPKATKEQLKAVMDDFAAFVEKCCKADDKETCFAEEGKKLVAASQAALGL
Chain of Cytochrome P450 2C9 (P11712 whole entry): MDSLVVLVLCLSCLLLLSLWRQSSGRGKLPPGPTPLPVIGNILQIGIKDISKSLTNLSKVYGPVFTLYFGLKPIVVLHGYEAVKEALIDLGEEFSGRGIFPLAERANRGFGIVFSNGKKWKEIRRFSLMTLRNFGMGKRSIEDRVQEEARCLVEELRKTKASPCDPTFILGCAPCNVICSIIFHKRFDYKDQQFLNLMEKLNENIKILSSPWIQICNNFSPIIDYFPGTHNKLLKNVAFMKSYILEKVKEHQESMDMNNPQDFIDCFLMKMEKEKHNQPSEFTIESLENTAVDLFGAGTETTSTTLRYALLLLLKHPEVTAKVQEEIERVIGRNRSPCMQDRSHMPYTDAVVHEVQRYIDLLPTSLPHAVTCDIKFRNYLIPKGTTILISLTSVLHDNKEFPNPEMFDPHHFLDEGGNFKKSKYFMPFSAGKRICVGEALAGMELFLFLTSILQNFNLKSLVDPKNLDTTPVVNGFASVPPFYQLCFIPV
Chain of CDK1/Cyclin E (P06493 whole entry): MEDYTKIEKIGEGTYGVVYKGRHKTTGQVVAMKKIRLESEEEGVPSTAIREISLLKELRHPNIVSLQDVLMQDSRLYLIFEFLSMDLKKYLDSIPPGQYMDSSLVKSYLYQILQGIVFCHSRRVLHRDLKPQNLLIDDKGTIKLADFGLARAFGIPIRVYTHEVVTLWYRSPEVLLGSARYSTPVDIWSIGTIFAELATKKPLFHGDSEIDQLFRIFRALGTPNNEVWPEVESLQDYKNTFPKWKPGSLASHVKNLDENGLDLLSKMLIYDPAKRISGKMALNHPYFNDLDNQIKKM
Chain of CDK1/Cyclin E (P24864 whole entry, further chain): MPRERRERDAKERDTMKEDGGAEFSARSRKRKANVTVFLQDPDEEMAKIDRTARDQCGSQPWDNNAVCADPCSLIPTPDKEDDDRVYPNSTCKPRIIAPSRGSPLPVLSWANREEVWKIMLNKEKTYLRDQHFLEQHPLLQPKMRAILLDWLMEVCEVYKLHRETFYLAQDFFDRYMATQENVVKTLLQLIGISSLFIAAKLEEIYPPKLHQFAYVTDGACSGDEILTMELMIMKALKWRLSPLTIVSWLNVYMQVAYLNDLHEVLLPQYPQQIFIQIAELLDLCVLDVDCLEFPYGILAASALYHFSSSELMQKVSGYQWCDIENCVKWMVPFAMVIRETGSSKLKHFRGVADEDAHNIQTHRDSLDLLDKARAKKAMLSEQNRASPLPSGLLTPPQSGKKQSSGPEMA
Chain of Cytochrome P450 3A4 (P08684 whole entry): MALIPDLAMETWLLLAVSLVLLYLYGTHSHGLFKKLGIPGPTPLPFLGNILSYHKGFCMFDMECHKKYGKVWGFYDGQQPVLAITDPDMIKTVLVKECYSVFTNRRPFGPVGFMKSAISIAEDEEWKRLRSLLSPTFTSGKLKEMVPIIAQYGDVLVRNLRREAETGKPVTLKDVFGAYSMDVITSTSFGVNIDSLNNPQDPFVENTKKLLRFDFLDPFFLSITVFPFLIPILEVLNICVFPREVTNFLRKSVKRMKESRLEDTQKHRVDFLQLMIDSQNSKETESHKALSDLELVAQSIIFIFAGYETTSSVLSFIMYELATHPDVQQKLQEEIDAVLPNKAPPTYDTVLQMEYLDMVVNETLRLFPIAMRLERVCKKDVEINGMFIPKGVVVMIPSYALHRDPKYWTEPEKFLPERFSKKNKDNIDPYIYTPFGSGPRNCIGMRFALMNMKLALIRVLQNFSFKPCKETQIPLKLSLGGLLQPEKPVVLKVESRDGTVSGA
Chain of Citron Rho-interacting kinase (Homo sapiens) (O14578 whole entry): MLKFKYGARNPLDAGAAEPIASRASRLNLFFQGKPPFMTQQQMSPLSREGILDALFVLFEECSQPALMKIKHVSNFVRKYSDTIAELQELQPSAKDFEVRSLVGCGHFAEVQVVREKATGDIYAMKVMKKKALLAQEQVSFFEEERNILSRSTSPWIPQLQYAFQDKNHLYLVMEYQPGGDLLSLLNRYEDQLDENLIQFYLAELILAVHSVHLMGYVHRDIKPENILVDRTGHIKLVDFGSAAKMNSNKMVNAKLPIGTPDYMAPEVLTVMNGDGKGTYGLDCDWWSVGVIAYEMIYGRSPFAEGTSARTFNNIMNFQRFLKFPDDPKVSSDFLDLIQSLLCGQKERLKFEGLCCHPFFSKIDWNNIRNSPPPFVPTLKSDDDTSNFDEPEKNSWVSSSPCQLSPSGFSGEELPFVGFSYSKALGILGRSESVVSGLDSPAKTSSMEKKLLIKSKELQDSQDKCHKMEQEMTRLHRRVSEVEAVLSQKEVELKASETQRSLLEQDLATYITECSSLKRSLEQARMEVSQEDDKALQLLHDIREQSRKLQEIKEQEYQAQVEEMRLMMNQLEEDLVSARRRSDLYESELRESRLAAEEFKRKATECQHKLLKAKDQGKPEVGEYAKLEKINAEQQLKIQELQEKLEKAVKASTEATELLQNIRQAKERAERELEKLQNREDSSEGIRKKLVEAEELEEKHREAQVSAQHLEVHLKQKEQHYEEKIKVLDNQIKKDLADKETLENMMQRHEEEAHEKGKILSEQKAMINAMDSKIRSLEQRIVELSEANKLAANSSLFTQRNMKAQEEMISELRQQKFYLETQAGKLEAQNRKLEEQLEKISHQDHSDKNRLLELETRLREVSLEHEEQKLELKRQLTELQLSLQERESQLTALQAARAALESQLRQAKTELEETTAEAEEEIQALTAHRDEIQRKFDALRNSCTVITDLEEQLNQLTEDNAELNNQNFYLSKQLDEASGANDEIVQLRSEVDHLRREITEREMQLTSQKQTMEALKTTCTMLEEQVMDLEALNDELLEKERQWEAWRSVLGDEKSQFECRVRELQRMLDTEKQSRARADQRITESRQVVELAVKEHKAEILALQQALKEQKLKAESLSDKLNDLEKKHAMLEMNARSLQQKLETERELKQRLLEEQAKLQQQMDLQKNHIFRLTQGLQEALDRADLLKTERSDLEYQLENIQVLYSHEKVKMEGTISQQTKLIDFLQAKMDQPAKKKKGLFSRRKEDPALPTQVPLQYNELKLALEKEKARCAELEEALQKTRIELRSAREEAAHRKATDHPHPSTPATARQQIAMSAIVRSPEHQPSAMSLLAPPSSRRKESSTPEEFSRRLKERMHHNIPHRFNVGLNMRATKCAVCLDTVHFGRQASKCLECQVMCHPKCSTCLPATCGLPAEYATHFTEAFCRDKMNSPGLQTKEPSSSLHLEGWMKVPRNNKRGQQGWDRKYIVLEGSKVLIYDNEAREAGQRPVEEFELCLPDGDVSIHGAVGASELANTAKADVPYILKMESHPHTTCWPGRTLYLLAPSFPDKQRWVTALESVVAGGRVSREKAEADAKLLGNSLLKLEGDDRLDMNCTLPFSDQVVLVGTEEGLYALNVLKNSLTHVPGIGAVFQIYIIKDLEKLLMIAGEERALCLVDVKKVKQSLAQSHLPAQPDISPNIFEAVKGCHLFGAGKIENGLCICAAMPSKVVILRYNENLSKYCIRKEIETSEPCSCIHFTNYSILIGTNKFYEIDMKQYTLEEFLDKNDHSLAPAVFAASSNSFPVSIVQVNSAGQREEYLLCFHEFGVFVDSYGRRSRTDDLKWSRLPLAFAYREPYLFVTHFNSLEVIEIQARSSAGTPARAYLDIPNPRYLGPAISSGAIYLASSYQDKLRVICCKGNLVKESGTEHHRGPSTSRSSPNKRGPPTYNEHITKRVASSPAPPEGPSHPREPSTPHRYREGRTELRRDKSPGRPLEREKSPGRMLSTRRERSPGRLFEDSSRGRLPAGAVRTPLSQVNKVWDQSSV

CN1CC[C@H](c2c(O)cc(O)c3c(=O)cc(/C=C/c4c(Cl)cccc4Cl)oc23)[C@H](O)C1
half-life at 100 µM [1]: > 0.5 h | GI50 (T47D): 6 µM | TDI (Cytochrome P450 2C9): Not Active | fraction unbound at 5 h, 3 µM [2]: 0.028 | AUC [3]: 11.3 µM·h | GI50 (HL-60): 0.9 µM | inhibition of growth at 10 µM (MIA PaCa-2 [4]): 88% | GI50 (OVCAR-3): 8 µM | remaining at 24 h, 120 ug/ml [5]: 100% | solubility thermodynamic at 5 h [6]: 8.81 µg/mL (≈ 19.1 µM) | Tmax [7]: 1.75 h | IC50 (CDK6/cyclin D3): 0.199 µM | Cmax [8]: 316 nM | fraction unbound (serum albumin): 0.033 | Ratio [9]: 4 | AUC [10]: 0.643 µM·h | Vd [11]: 14.1 L/kg | remaining at 8 h [12]: 100% | half-life at 100 µM [13]: 0.417 h | Tmax [14]: 1 h | AUC [15]: 2.41 µM·h | inhibition of growth at 10 µM (MCF7): 80% | IC50 (Cytochrome P450 3A4): > 20 µM | inhibition [16]: > 98% | IC50 (Cytochrome P450 1A2): > 20 µM | fraction unbound [17]: 0.017 | TGI (MIA PaCa-2 [18]): inactive | half-life at 3 µM [19]: 4.68 h | IC50 (CDK1/Cyclin E): 0.0759 µM | Cmax [20]: 3620 nM | microsomal CLint at 100 µM [21]: < 13 µL/min/mg | microsomal CLint at 100 µM [22]: > 29 µL/min/mg | inhibition [23]: > 98% | Drug uptake (Kidney): Active | CLint (Liver [24]): 16 µL/min/mg | inhibition of growth at 10 µM (Caco-2): 68% | CLint (Liver [25]): 19 µL/min/mg
